# Measured values as given in ChEMBL document CHEMBL4257467, “Synthesis and pharmaceutical characterization of site specific mycophenolic acid-modified Xenopus glucagon-like peptide-1 analogs” (Medchemcomm, 2018).
# The source made the active and inactive calls. *1 amine or outer side, *2 acyl side, *3 side chain or, on linkers, in order; H or OH if unused. Where a SMILES comes first, the peptide text is derived from it. Side-chain parts run from the residue outwards. The star is where a group is joined. Mycophenolyl = COc1c(C)c2c(c(O)c1C/C=C(\C)CCC(=O)*)C(=O)OC2; γGlu = O=C(O)[C@H](CCC(=O)[*:2])N[*:1]; 12Ado = NCCCCCCCCCCCC(=O)O; Ahx = NCCCCCC(=O)O
# How the values were obtained:
# [1] = molecular target: Glucagon-like peptide 1 receptor (Homo sapiens, UniProt P43220); test: Agonist activity at human GLP1 receptor expressed in HEK293 cells assessed as increase in cAMP level after 30 mins by HTRF method; assay type: functional, cell-based
# Procedure, shortened: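 HEK293 cells stably expressing human GLP-1 receptor, thawed, suspended in DMEM with 20 mM HEPES, 2 mM L-Glu, 0.5% FBS, 1% pen-strep. Compounds dissolved in DMSO, diluted in assay buffer to 1 × 10−13–1 × 10−6 M final, 30 min at 37 °C in 5% CO2. cAMP read by HTRF. EC50 as means ± SD of three individual experiments, n = 3.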
# Mus musculus [2] = test: Antidiabetic activity in Kunming mouse assessed as reduction in blood glucose level at 25 nmol/kg, ip pretreated for 30 mins followed by glucose-challenge and measured after 15 to 120 mins by IPGTT; assay type: functional, organism-based
# Procedure, shortened: (§1)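 Male Kunming mice (20–25 g, n = 6) fasted overnight. Peptide or saline 25 nmol kg−1 ip at −30 min, ip glucose 2 g kg−1 at 0 min. Tail-vein blood glucose by glucometer at −30, 0, 15, 30, 60 and 120 min. Glucose AUC0–120min calculated; means ± SD.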
# Mus musculus [3] = test: Antidiabetic activity in Kunming mouse assessed as reduction in blood glucose AUC at 25 nmol/kg, ip pretreated for 30 mins followed by glucose-challenge and measured after 15 to 120 mins by IPGTT; assay type: functional, organism-based; procedure, shortened: as §1
# Albumin = Albumin (Homo sapiens, UniProt P02768); test: Binding affinity to human serum albumin after 60 mins by ultrafiltration-based HPLC analysis; assay type: ADME; settings: for fraction unbound at 1 h: human serum albumin, read-out: PB (converted)
# Procedure, shortened: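 Peptide in PBS pH 7.4 (100 μg ml−1) mixed with HSA (10 mg ml−1 in PBS), incubated 60 min at 37 °C. Ultrafiltration through 30 kDa cutoff filter, 30 min at 3500 rpm. Free compound in filtrate by HPLC. Membrane adsorption checked (<4%). Repeated three times.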
# [4] = Half life in Sprague-Dawley rat plasma at 0.5 mL by LC-MS/MS analysis; assay type: ADME, cell-free; settings: for half-life: Sprague-Dawley
# Procedure, shortened: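 Plasma from male Sprague-Dawley rats (200–250 g). Peptide in PBS pH 7.4 added to initial 1000 ng ml−1 and incubated at 37 °C for 48 h. Samples at 2, 4, 8, 12, 24, 36, 48 h precipitated with acetonitrile containing 2% formic acid, centrifuged, analysed by LC-MS/MS in MRM mode. Degradation curves in triplicate.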
# Albumin, sequence (P02768 whole entry): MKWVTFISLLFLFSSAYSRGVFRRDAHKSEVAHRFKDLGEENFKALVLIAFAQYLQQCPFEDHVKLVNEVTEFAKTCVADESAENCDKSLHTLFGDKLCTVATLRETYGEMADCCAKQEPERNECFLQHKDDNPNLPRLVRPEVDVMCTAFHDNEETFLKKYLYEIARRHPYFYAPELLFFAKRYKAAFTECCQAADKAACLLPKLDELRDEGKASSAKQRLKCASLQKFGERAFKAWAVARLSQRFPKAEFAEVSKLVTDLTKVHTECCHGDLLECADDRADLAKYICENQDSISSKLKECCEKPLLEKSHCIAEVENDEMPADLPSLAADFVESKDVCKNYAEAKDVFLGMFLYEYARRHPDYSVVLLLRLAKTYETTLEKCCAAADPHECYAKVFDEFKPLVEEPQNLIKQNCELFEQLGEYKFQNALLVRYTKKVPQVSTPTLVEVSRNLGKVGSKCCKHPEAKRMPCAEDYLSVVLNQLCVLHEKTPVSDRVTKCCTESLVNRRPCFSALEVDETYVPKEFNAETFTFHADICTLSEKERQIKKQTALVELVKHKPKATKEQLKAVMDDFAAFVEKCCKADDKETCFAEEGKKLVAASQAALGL
# Glucagon-like peptide 1 receptor, sequence (P43220 whole entry): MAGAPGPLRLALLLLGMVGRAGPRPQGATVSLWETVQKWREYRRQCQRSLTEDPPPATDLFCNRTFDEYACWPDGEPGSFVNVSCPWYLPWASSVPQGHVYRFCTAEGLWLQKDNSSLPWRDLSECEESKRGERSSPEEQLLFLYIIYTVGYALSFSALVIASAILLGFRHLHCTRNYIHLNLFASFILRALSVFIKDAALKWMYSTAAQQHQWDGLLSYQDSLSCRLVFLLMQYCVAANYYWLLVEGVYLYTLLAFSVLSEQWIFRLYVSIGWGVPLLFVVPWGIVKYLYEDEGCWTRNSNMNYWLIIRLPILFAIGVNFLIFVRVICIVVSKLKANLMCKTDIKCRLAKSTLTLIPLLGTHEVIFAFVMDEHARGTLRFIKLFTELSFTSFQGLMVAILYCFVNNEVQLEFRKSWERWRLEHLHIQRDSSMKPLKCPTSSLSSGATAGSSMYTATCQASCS
compound,measurement,setting,value
CC[C@H](C)[C@H](NC(=O)[C@H](CC(C)C)NC(=O)[C@H](Cc1c[nH]c2ccccc12)NC(=O)[C@H](CCC(=O)O)NC(=O)[C@@H](NC(=O)[C@H](Cc1ccccc1)NC(=O)[C@H](CCC(=O)O)NC(=O)[C@H](CCCCNC(=O)CC[C@H](NC(=O)CCCCCCCCCCCNC(=O)CC/C(C)=C/Cc1c(O)c2c(c(C)c1OC)COC2=O)C(=O)O)NC(=O)[C@H](C)NC(=O)[C@H](C)NC(=O)[C@H](CCC(=O)O)NC(=O)[C@H](CCC(=O)O)NC(=O)[C@H](CCC(=O)O)NC(=O)[C@H](CC(C)C)NC(=O)[C@H](Cc1ccc(O)cc1)NC(=O)[C@H](CCC(=O)O)NC(=O)[C@@H](NC(=O)[C@@H](NC(=O)[C@H](CC(=O)O)NC(=O)[C@H](CC(N)=O)NC(=O)[C@@H](NC(=O)[C@H](Cc1ccc(O)cc1)NC(=O)[C@@H](NC(=O)CNC(=O)[C@H](CCC(=O)O)NC(=O)CNC(=O)[C@@H](N)Cc1cnc[nH]1)[C@@H](C)O)[C@@H](C)O)C(C)C)[C@@H](C)O)[C@@H](C)CC)C(=O)N[C@@H](CCCCN)C(=O)NCC(=O)N[C@@H](CCCCN)C(=O)O (H-HGEGTYTNDVTEYLEEEAAK([γGlu-12Ado-Mycophenolyl])EFIEWLIKGK-OH),EC50,[1],7.3 nM
CC[C@H](C)[C@H](NC(=O)[C@H](CC(C)C)NC(=O)[C@H](Cc1c[nH]c2ccccc12)NC(=O)[C@H](CCC(=O)O)NC(=O)[C@@H](NC(=O)[C@H](Cc1ccccc1)NC(=O)[C@H](CCC(=O)O)NC(=O)[C@H](CCCCNC(=O)CC[C@H](NC(=O)CCCCCNC(=O)CC/C(C)=C/Cc1c(O)c2c(c(C)c1OC)COC2=O)C(=O)O)NC(=O)[C@H](C)NC(=O)[C@H](C)NC(=O)[C@H](CCC(=O)O)NC(=O)[C@H](CCC(=O)O)NC(=O)[C@H](CCC(=O)O)NC(=O)[C@H](CC(C)C)NC(=O)[C@H](Cc1ccc(O)cc1)NC(=O)[C@H](CCC(=O)O)NC(=O)[C@@H](NC(=O)[C@@H](NC(=O)[C@H](CC(=O)O)NC(=O)[C@H](CC(N)=O)NC(=O)[C@@H](NC(=O)[C@H](Cc1ccc(O)cc1)NC(=O)[C@@H](NC(=O)CNC(=O)[C@H](CCC(=O)O)NC(=O)CNC(=O)[C@@H](N)Cc1cnc[nH]1)[C@@H](C)O)[C@@H](C)O)C(C)C)[C@@H](C)O)[C@@H](C)CC)C(=O)N[C@@H](CCCCN)C(=O)NCC(=O)N[C@@H](CCCCN)C(=O)O (H-HGEGTYTNDVTEYLEEEAAK([γGlu-Ahx-Mycophenolyl])EFIEWLIKGK-OH),EC50,[1],6.9 nM
CC[C@H](C)[C@H](NC(=O)[C@H](CC(C)C)NC(=O)[C@H](Cc1c[nH]c2ccccc12)NC(=O)[C@H](CCC(=O)O)NC(=O)[C@@H](NC(=O)[C@H](Cc1ccccc1)NC(=O)[C@H](CCC(=O)O)NC(=O)[C@H](CCCCNC(=O)CC[C@H](NC(=O)CCCCCNC(=O)CC/C(C)=C/Cc1c(O)c2c(c(C)c1OC)COC2=O)C(=O)O)NC(=O)[C@H](C)NC(=O)[C@H](C)NC(=O)[C@H](CCC(=O)O)NC(=O)[C@H](CCC(=O)O)NC(=O)[C@H](CCC(=O)O)NC(=O)[C@H](CC(C)C)NC(=O)[C@H](Cc1ccc(O)cc1)NC(=O)[C@H](CCC(=O)O)NC(=O)[C@@H](NC(=O)[C@@H](NC(=O)[C@H](CC(=O)O)NC(=O)[C@H](CC(N)=O)NC(=O)[C@@H](NC(=O)[C@H](Cc1ccc(O)cc1)NC(=O)[C@@H](NC(=O)CNC(=O)[C@H](CCC(=O)O)NC(=O)CNC(=O)[C@@H](N)Cc1cnc[nH]1)[C@@H](C)O)[C@@H](C)O)C(C)C)[C@@H](C)O)[C@@H](C)CC)C(=O)N[C@@H](CCCCN)C(=O)NCC(=O)N[C@@H](CCCCN)C(=O)N1CCC[C@H]1C(=O)N[C@@H](CO)C(=O)N[C@@H](CO)C(=O)NCC(=O)N[C@@H](C)C(=O)N1CCC[C@H]1C(=O)N1CCC[C@H]1C(=O)N1CCC[C@H]1C(=O)N[C@@H](CO)C(=O)O (H-HGEGTYTNDVTEYLEEEAAK([γGlu-Ahx-Mycophenolyl])EFIEWLIKGKPSSGAPPPS-OH),EC50,[1],4.1 nM
same,Activity,Mus musculus [2],Active
same,Activity,Mus musculus [3],Active
same,fraction unbound at 1 h,Albumin,0.351
same,half-life,[4],19.3 h
CC[C@H](C)[C@H](NC(=O)[C@H](CC(C)C)NC(=O)[C@H](Cc1c[nH]c2ccccc12)NC(=O)[C@H](CCC(=O)O)NC(=O)[C@@H](NC(=O)[C@H](Cc1ccccc1)NC(=O)[C@H](CCC(=O)O)NC(=O)[C@H](CCCCN)NC(=O)[C@H](C)NC(=O)[C@H](C)NC(=O)[C@H](CCC(=O)O)NC(=O)[C@H](CCC(=O)O)NC(=O)[C@H](CCC(=O)O)NC(=O)[C@H](CC(C)C)NC(=O)[C@H](Cc1ccc(O)cc1)NC(=O)[C@H](CCC(=O)O)NC(=O)[C@@H](NC(=O)[C@@H](NC(=O)[C@H](CC(=O)O)NC(=O)[C@H](CC(N)=O)NC(=O)[C@@H](NC(=O)[C@H](Cc1ccc(O)cc1)NC(=O)[C@@H](NC(=O)CNC(=O)[C@H](CCC(=O)O)NC(=O)CNC(=O)[C@@H](N)Cc1cnc[nH]1)[C@@H](C)O)[C@@H](C)O)C(C)C)[C@@H](C)O)[C@@H](C)CC)C(=O)N[C@@H](CCCCNC(=O)CC[C@H](NC(=O)CCCCCCCCCCCNC(=O)CC/C(C)=C/Cc1c(O)c2c(c(C)c1OC)COC2=O)C(=O)O)C(=O)NCC(=O)N[C@@H](CCCCN)C(=O)O (H-HGEGTYTNDVTEYLEEEAAKEFIEWLIK([γGlu-12Ado-Mycophenolyl])GK-OH),EC50,[1],16.3 nM
CC[C@H](C)[C@H](NC(=O)[C@H](CC(C)C)NC(=O)[C@H](Cc1c[nH]c2ccccc12)NC(=O)[C@H](CCC(=O)O)NC(=O)[C@@H](NC(=O)[C@H](Cc1ccccc1)NC(=O)[C@H](CCC(=O)O)NC(=O)[C@H](CCCCN)NC(=O)[C@H](C)NC(=O)[C@H](C)NC(=O)[C@H](CCC(=O)O)NC(=O)[C@H](CCC(=O)O)NC(=O)[C@H](CCC(=O)O)NC(=O)[C@H](CC(C)C)NC(=O)[C@H](Cc1ccc(O)cc1)NC(=O)[C@H](CCC(=O)O)NC(=O)[C@@H](NC(=O)[C@@H](NC(=O)[C@H](CC(=O)O)NC(=O)[C@H](CC(N)=O)NC(=O)[C@@H](NC(=O)[C@H](Cc1ccc(O)cc1)NC(=O)[C@@H](NC(=O)CNC(=O)[C@H](CCC(=O)O)NC(=O)CNC(=O)[C@@H](N)Cc1cnc[nH]1)[C@@H](C)O)[C@@H](C)O)C(C)C)[C@@H](C)O)[C@@H](C)CC)C(=O)N[C@@H](CCCCNC(=O)CC[C@H](NC(=O)CCCCCNC(=O)CC/C(C)=C/Cc1c(O)c2c(c(C)c1OC)COC2=O)C(=O)O)C(=O)NCC(=O)N[C@@H](CCCCN)C(=O)O (H-HGEGTYTNDVTEYLEEEAAKEFIEWLIK([γGlu-Ahx-Mycophenolyl])GK-OH),EC50,[1],11.8 nM
CC[C@H](C)[C@H](NC(=O)[C@H](CC(C)C)NC(=O)[C@H](Cc1c[nH]c2ccccc12)NC(=O)[C@H](CCC(=O)O)NC(=O)[C@@H](NC(=O)[C@H](Cc1ccccc1)NC(=O)[C@H](CCC(=O)O)NC(=O)[C@H](CCCCN)NC(=O)[C@H](C)NC(=O)[C@H](C)NC(=O)[C@H](CCC(=O)O)NC(=O)[C@H](CCC(=O)O)NC(=O)[C@H](CCC(=O)O)NC(=O)[C@H](CC(C)C)NC(=O)[C@H](Cc1ccc(O)cc1)NC(=O)[C@H](CCC(=O)O)NC(=O)[C@@H](NC(=O)[C@@H](NC(=O)[C@H](CC(=O)O)NC(=O)[C@H](CC(N)=O)NC(=O)[C@@H](NC(=O)[C@H](Cc1ccc(O)cc1)NC(=O)[C@@H](NC(=O)CNC(=O)[C@H](CCC(=O)O)NC(=O)CNC(=O)[C@@H](N)Cc1cnc[nH]1)[C@@H](C)O)[C@@H](C)O)C(C)C)[C@@H](C)O)[C@@H](C)CC)C(=O)N[C@@H](CCCCN)C(=O)NCC(=O)N[C@@H](CCCCNC(=O)CC[C@H](NC(=O)CCCCCCCCCCCNC(=O)CC/C(C)=C/Cc1c(O)c2c(c(C)c1OC)COC2=O)C(=O)O)C(=O)O (H-HGEGTYTNDVTEYLEEEAAKEFIEWLIKGK([γGlu-12Ado-Mycophenolyl])-OH),EC50,[1],23.5 nM
CC[C@H](C)[C@H](NC(=O)[C@H](CC(C)C)NC(=O)[C@H](Cc1c[nH]c2ccccc12)NC(=O)[C@H](CCC(=O)O)NC(=O)[C@@H](NC(=O)[C@H](Cc1ccccc1)NC(=O)[C@H](CCC(=O)O)NC(=O)[C@H](CCCCN)NC(=O)[C@H](C)NC(=O)[C@H](C)NC(=O)[C@H](CCC(=O)O)NC(=O)[C@H](CCC(=O)O)NC(=O)[C@H](CCC(=O)O)NC(=O)[C@H](CC(C)C)NC(=O)[C@H](Cc1ccc(O)cc1)NC(=O)[C@H](CCC(=O)O)NC(=O)[C@@H](NC(=O)[C@@H](NC(=O)[C@H](CC(=O)O)NC(=O)[C@H](CC(N)=O)NC(=O)[C@@H](NC(=O)[C@H](Cc1ccc(O)cc1)NC(=O)[C@@H](NC(=O)CNC(=O)[C@H](CCC(=O)O)NC(=O)CNC(=O)[C@@H](N)Cc1cnc[nH]1)[C@@H](C)O)[C@@H](C)O)C(C)C)[C@@H](C)O)[C@@H](C)CC)C(=O)N[C@@H](CCCCN)C(=O)NCC(=O)N[C@@H](CCCCNC(=O)CC[C@H](NC(=O)CCCCCNC(=O)CC/C(C)=C/Cc1c(O)c2c(c(C)c1OC)COC2=O)C(=O)O)C(=O)O (H-HGEGTYTNDVTEYLEEEAAKEFIEWLIKGK([γGlu-Ahx-Mycophenolyl])-OH),EC50,[1],16.8 nM
H-HGEGTYTNDVTEYLEEEAAK([γGlu-Ahx-Mycophenolyl])EFIEWLIKGKPSSGAPPSKKKKKK-OH,EC50,[1],2.8 nM
same,Activity,Mus musculus [2],Active
same,Activity,Mus musculus [3],Active
same,fraction unbound at 1 h,Albumin,0.361
same,half-life,[4],22.1 h
H-HGEGTYTNDVTEYLEEEAAKEFIEWLIKGK-OH,EC50,[1],5.4 nM
SEMAGLUTIDE,PB,"Albumin; isolated protein, 1 h",97.8%
same,t1/2,[4],> 48 h
